Structures are written as SMILES. pKd: −log10 of the molar value. Active and inactive are the calls of the source. No cut-off for these calls is given here.

Assay [1] relates to HCT-116. The assay can be described thus: Induction of apoptosis in human HCT116 cells assessed as up-regulation of p53 phosphorylation up to 2 uM after 48 hrs by Western blot analysis. In kind it is functional, cell-based.
Assay [2] deals with T1, RecQ-like DNA helicase BLM (Homo sapiens, UniProt P54132). In words: Inhibition of 5'-biotin labeled duplex forked-DNA binding to BLM (unknown origin) assessed as increase in unbound DNA levels at 0.5 to 1 uM after 1 hr by filter-binding assay. A digest of the protocol: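 BLM (100 nM) preincubated with 0.5 or 1.0 μM ligand for 1 h at 37 °C, then mixed with 8 nM biotinylated duplex forked DNA. Vacuum-filtered through nitrocellulose over nylon membranes; DNA UV-crosslinked and detected by chemiluminescence. Dot grey levels give bound (upper) vs free (lower) DNA, relative to total.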

Assay [3] has as its target RecQ-like DNA helicase BLM (Homo sapiens, UniProt P54132, I1168A). The assay can be described thus: Binding affinity to His-tagged BLM I1168A mutant (unknown origin) expressed in Escherichia coli BL21 (DE3) by ITC assay. A digest of the protocol: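 ITC at 25 °C in 2 mM MgCl2, 10 mM KH2PO4, pH 7.5: ligand (0.6 mM, syringe) titrated in 10 μL injections, 300 s apart, into BLM642-1296 wild-type or point mutant, or DNA (0.04 mM, cell). His-tagged BLM from E. coli BL21(DE3), induced with […] at 16 °C for 24 h. Heats integrated, fitted to 1:1 model for KD.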

Assay [4] deals with T1, RecQ-like DNA helicase BLM. The assay can be described thus: Inhibition of BLM in human HCT116 cells assessed as induction of RAD51 recruitment to DSB sites on chromosomes at 0.5 to 1 uM after 48 hrs by ChIP assay. In kind it is cell-based. The gist of the method:
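HCT116 cells co-transfected with HRR(−) reporter DSB model (or chromosomal I-SceI DSBs) and I-SceI; after 24 h given 0–2 μM ligand for 24 h. Crosslinked in 1% formaldehyde, chromatin digested by micrococcal nuclease to 0.2–0.5 kb, IP with anti-BLM or anti-RAD51 (IgG control). qPCR at DSB sites, normalised to untreated; triplicate.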

Assay [5] relates to HCT-116. The assay can be described thus: Induction of apoptosis in human HCT116 cells assessed as apoptotic cells at 2 uM after 48 hrs by Hoechst/propidium iodide-staining based flow cytometry (reference value: 1.09%). In kind it is functional.
The target of assay [6] is T1, RecQ-like DNA helicase BLM. In words: Inhibition of 5'-biotin labeled forked-DNA binding to BLM in human HCT116 cells assessed as increase in unbound DNA levels at 1 uM after 1 hr by Western blot-based pull down assay. It counts as cell-based. A digest of the protocol: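 Biotinylated duplex forked DNA loaded on streptavidin magnetic beads overnight at 4 °C. HCT116 RIPA lysate incubated with beads plus ligand for 1 h at 25 °C. Bead eluate and supernatant analysed for BLM by SDS-PAGE/western blot.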

In assay [7] the test system is HCT-116. The assay can be described thus: Induction of apoptosis in human HCT116 cells assessed as up-regulation of CHK1 phosphorylation up to 2 uM after 24 hrs by Western blot analysis.
Assay [8] relates to HCT-116. The assay can be described thus: Effect on RAD51 protein expression in human HCT116 cells at 1 to 2 after 24 hrs. It counts as functional, cell-based. The gist of the method:
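HCT116 cells treated with ligand (DNA-damage proteins 24 h, apoptosis proteins 48 h), lysed in RIPA at 4 °C. 40 μg protein per lane resolved by SDS-PAGE, blotted to PVDF, probed with damage and apoptosis antibody panels; β-actin loading control; chemiluminescent detection.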

In assay [9] the target is T1, RecQ-like DNA helicase BLM. In words: Inhibition of BLM (unknown origin) assessed as increase in RAD51-ssDNA filaments up to 5 uM after 24 hrs by ELISA based DNA exchange activity assay.

T1 sequence (P54132 whole entry): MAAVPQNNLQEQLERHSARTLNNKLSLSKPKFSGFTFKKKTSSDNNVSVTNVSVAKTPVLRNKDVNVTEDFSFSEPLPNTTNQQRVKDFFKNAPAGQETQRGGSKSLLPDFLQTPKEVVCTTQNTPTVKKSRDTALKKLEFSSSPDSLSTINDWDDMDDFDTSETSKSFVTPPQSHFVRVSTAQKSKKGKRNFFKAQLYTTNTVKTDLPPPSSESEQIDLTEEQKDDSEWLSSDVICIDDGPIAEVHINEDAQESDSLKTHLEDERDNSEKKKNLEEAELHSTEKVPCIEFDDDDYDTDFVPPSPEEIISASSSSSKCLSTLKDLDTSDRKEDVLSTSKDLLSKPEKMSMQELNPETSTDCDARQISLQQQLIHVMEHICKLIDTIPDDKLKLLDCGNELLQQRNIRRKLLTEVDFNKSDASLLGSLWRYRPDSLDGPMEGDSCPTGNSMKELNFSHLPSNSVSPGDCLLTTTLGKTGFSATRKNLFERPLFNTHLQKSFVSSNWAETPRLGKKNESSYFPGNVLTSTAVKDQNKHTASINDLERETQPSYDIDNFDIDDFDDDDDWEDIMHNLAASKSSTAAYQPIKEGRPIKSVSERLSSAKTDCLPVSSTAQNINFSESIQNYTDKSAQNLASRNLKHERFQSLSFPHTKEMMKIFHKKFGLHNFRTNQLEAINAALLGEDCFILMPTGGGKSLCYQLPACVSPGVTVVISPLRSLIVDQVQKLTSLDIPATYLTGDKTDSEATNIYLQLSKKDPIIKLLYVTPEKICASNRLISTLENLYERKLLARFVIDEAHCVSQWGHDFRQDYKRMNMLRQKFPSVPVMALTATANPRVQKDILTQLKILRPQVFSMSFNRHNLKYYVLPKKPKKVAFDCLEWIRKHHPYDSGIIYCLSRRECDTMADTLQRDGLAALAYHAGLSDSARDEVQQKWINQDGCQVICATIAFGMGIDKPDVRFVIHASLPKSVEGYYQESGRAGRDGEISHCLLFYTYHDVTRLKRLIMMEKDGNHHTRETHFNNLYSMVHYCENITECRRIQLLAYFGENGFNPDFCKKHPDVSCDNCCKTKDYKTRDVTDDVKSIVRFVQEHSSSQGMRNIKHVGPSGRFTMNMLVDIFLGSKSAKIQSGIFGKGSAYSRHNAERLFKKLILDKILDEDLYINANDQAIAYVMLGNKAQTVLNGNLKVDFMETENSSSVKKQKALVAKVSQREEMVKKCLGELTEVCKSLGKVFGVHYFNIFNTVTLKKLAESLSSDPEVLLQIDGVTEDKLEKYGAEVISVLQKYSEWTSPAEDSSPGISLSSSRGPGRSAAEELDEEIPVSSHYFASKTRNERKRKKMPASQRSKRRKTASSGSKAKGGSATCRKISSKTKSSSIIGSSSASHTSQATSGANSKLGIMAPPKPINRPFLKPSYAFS
Sequence of RecQ-like DNA helicase BLM (Homo sapiens, UniProt P54132, I1168A) (P54132 whole entry I1168A): as the sequence (P54132 whole entry) above, with I1168A counted along it

Regarding `CCN(CC)CCCNc1cc2nc3n(c(=O)c2cc1F)CC/C3=C\c1ccc(C(C)C)cc1`, the Activity entry with HCT-116 [1] is “Dose-dependent effect”; with HCT-116 [5] it was 71.59%; in the assay with HCT-116 [7], “Dose-dependent effect”. The inhibition result in [2] and in [4] was “Active” each time. In addition, the pKd in assay [3] is 5.19. Moreover, the inhibition was 84.3% in assay [6] and “Dose-dependent effect” in [9]. In addition, the outcome in the assay on HCT-116 [8] was inactive.

The record behind these values is ChEMBL document CHEMBL4316604, “Discovery of Isaindigotone Derivatives as Novel Bloom's Syndrome Protein (BLM) Helicase Inhibitors That Disrupt the BLM/DNA Interactions and Regulate the Homologous Recombination Repair” (J Med Chem, 2019).
